Series [1] deals with RBL-2H3. Description: Inhibition of anti-DNP-IgE-induced degranulation in rat RBL2H3 cells assessed as beta-hexosaminidase release at 25 uM after 30 mins by fluorescence assay. It counts as functional. The settings on record: RBL-2H3, 0.5 h. In short, it runs like this:
(§1)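 RBL-2H3 cells grown in 70% MEM with Earle's salts/20% RPMI 1640/10% FBS/2 mM L-glutamine, sensitised overnight with anti-DNP IgE ([…]), washed in Tyrode's buffer, preincubated 1 h at 37 °C with or without compound, then challenged with DNP-HSA for 15 min. Supernatant β-hexosaminidase read with 4-methylumbelliferyl-N-acetyl-β-D-glucosaminide (2.5 mM, citrate, 30 min, 37 °C), fluorescence 365/440 nm; duplicate aliquots.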

Series [2] is described as follows: Cytotoxicity at rat RBL2H3 cells assessed as maximum tolerated concentration by lactate dehydrogenase release assay. It counts as cell-based. Conditions: RBL-2H3 cells, read-out: Activity.
In series [3] the test system is RBL-2H3. The series can be described thus: Inhibition of anti-DNP-IgE-induced degranulation in rat RBL2H3 cells assessed as beta-hexosaminidase release after 30 mins by fluorescence assay. The class given is functional, cell-based. The settings on record: RBL-2H3, 0.5 h. The method in brief:
as §1

As to `CCCCCCCCCCCCCCCCC(C(=O)O)C(O)(CC(=O)O)C(=O)O` (configuration not stated), the inhibition at 25 µM in series [1] was found to be 36%. As for `CCCCCCCCCCCC[S+]([O-])c1ccccc1O` (configuration not stated), the inhibition at 25 µM in series [1] was 30%. In addition, the MNTC in series [2] stood at 100 µM. Turning to `CCCCCCCCCCCC[S+]([O-])C1CCCCC1OC(C)=O` (configuration not stated), the inhibition at 25 µM in series [1] worked out at 73%. The MNTC in series [2] amounted to 100 µM. Regarding `CCCCCCCCCCCC[S+]([O-])c1ccccc1[S+](C)[O-]` (configuration not stated), the inhibition at 25 µM in series [1] was found to be 72%. In addition, the MNTC in series [2] came out at 100 µM. Regarding `CCCCCCCCCCCCCCCC(=O)OC[C@H](O)[C@H]1OC(=O)C(O)=C1O` [ASCORBYL PALMITATE], the inhibition at 25 µM in series [1] turned out to be 38%.

On to `CCCCCCCCCCCCCCCCCCCCc1ccc(S(N)(=O)=O)cc1`, for which the inhibition at 25 µM in series [1] was 12%. Consider `CCCCCCCCCCCCC1[S+]([O-])CCC[S+]1[O-]` (configuration not stated), for which the inhibition at 25 µM in series [1] turned out to be 80%. Besides, the IC50 in series [3] was determined as 10.7 µM. The MNTC in series [2] is 100 µM.

For `CCCCCCCCCCCC[S+]([O-])[C@@H]1CCCC[C@H]1O` (relative stereo), the inhibition at 25 µM in series [1] was determined as 69%. In series [2], the MNTC was 100 µM. For the compound `CCCCCCCCCCCC[S+]([O-])CC[S+]([O-])CC` (configuration not stated), the inhibition at 25 µM in series [1] is 51%. Further, the MNTC in series [2] was 100 µM. For `CCCCCCCCCCCCCC[N+](C)(C)[O-]`, the inhibition at 25 µM in series [1] came to 95%. Further, the IC50 in series [3] was 10.6 µM. Further, the MNTC in series [2] is 100 µM. For the compound `CCCCCCCCCCCC[N+](C)(C)[O-]`, the inhibition at 25 µM in series [1] was 40%. For the compound `CCCCCCCCCCCC[S+](C)[O-]` (configuration not stated) [DODECYL METHYL SULFOXIDE], the inhibition at 25 µM in series [1] is 66%. Moreover, the MNTC in series [2] is 100 µM.

For the origin of these results see ChEMBL document CHEMBL1781895, “Lipid-like sulfoxides and amine oxides as inhibitors of mast cell activation” (Eur J Med Chem, 2011).
